Screening data: PubChem BioAssay, several laboratories
RAM network inh: yeast RAM network inhibition; S. cerevisiae dse1pr::URA3 reporter, 5-FOA growth OD615, 2 d; analog-sensitive cbk1-as2 kinase mutant strain; inhibition, % at 50 µM; 190,000 compounds, 1.8% hits;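 active = inhibition above a set limit, 3 SD over mean compound inhibition, cut at about 8.4% in these data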;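 also: inhibition rescues growth on 5-FOA so higher OD means more RAM inhibition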
ABCG2 inh: human ABCG2 inhibition, ABCB1 as counter-screen. Q9UNQ0. inhibition, % at 6.6 µM. 190,000 compounds, 0.1% hits. AID 1325. IgMXP3 cells, JC-1 efflux, flow cytometry;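 active = inhibition above 80%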
Target sequence (Q9UNQ0 whole entry, looked up): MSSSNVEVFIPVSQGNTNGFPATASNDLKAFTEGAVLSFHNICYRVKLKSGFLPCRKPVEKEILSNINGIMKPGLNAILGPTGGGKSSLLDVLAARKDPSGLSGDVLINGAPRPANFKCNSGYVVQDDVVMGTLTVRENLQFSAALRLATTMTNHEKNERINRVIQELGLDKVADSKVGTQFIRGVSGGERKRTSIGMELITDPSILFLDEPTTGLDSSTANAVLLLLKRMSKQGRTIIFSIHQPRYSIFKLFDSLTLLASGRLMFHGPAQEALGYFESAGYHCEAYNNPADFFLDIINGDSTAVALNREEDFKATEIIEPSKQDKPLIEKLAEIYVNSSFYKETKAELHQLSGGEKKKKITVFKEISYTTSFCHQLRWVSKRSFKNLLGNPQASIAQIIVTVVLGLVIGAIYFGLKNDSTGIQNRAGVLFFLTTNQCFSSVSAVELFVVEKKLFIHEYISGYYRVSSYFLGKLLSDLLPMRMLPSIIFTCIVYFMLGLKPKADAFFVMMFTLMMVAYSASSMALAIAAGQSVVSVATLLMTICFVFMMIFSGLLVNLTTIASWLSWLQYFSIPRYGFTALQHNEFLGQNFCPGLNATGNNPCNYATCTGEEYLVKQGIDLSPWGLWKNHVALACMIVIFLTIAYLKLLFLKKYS
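Read-out basis: Efflux inhibition in percent versus controls | Test system: ABCG2 IgMXP3 and barcoded ABCB1 CCRF-Adr cell mix | Quantity: 3 million cells/mL in well | Schedule: 10 min at 25 °C | Control set: Nicardipine as high control, DMSO as low control | Reagent: JC-1 as fluorescent efflux pump substrate | Signal: Flow cytometry of retained JC-1 fluorescence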
WT yeast gro inh: growth inhibition of WT yeast, mitochondrial fusion screen; mitochondrial fusion phenotypic screen, WT strain; inhibition, % at 10 µM; 190,000 compounds, 2.1% hits; in the data active = inhibition above about 58%; tested in S. cerevisiae
L major viab: reduces viability of Leishmania major promastigotes; inhibition, % at 10 µM; resazurin fluorescence viability; 200,000 compounds, 9% hits; in the data active = inhibition above about 50%;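 also: promastigotes grown with compound for 44 hours at 28 °C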
ABCB1 inh: inhibitors of human ABCB1 transporter, ABCG2 counter-screen; 190,000 compounds, 0.067% hits; CCRF-Adr cells, JC-1 efflux, flow cytometry; inhibition, % at 6.6 µM; P08183; AID 1326; in the data active = inhibition above about 40%;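 also: higher value means more JC-1 retained so stronger ABCB1 efflux block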
A number is an active result; – = inactive; · = no result given. Only some compounds are listed: those with a hit (about 12% of all), similar ones and a draw of the others.

SMILES	RAM network inh	ABCG2 inh	WT yeast gro inh	L major viab	ABCB1 inh
CCOc1ccccc1/C=C(/NC(=O)c1ccccc1)C(=O)N(CC)CC	–	–	–	–	–
CN1/C(=C\C(=O)Nc2ccc(F)cc2)C(C)(C)c2ccccc21	–	–	74	–	–
COc1ccc(-c2onc(C)c2-c2cnn(-c3ccccc3)c2)c(O)c1C	–	–	–	84	–
CCC(c1nnnn1CC1CCCO1)N(CCCO)Cc1cc2cccc(C)c2[nH]c1=O (configuration not stated)	–	–	–	–	–
Cc1cc(=O)n2[nH]c(N)c(N=Nc3ccccc3)c2n1	–	–	–	–	–
CCCCOc1ccc(CSC(CC(=O)O)C(=O)O)cc1 (configuration not stated)	–	–	–	–	–
O=C(COc1ccccc1)NCC(=O)N/N=C/c1cc(Br)ccc1OCc1ccccc1	–	–	–	–	–
CC1CCN(C(=S)NCCc2ccccc2)CC1	–	–	–	–	–
CC1(CCc2ccc3c(c2)OCO3)NC(=O)c2ccccc2N1 (configuration not stated)	–	–	–	100	–
COCCN1Cc2cccc(C(=O)N3CCN(c4cc(C)ccc4C)CC3)c2C1=O	–	–	–	–	–
O=c1cc(-c2ccc(Cl)cc2)[nH][nH]1	–	–	–	–	–
COc1ccc2nc(/C=N/NC(=O)[C@H](C)NC(=O)OC(C)(C)C)ccc2c1	–	–	–	–	–
CCOC(=O)C1(O)CC(C)=NN1C(=O)c1cccc(Cl)c1 (configuration not stated)	–	–	–	–	–
Cc1cc(C)nc(NC2=NCC(=O)N2CCc2c[nH]c3ccccc23)n1	–	–	–	–	–
Cc1nn(Cc2c(Cl)cccc2Cl)c(C)c1NC(=O)CCCn1nc(C)c([N+](=O)[O-])c1C	–	–	–	66.3	–
Cn1cnnc1SCC(=O)Nc1nc(-c2ccccc2)cs1	–	–	–	–	–
Nc1ccnc(Oc2ccc(F)cc2)c1	–	–	–	–	·
COc1ccc(CCN(C(=O)c2ccccc2)C2=CC3CCC(C2)N3C)cc1OC (configuration not stated)	–	–	–	–	–
CNCc1ccc(OCc2ccccc2)c(OC)c1	–	–	–	80	–
O=C(CSc1ncc(-c2ccc(F)cc2)[nH]1)Nc1cccc(O)c1	–	–	–	–	–
Cc1cc(NC(=O)CSc2nc(-c3ccccc3Cl)nc3c2c(=O)n(C)c(=O)n3C)no1	–	–	–	–	–
Cn1nc(CSc2ccccc2)c(C=O)c1Cl	–	–	–	–	–
Cc1ccc(NC(=O)c2ccc(C(C)(C)C)cc2)cc1[N+](=O)[O-]	–	–	–	–	–
OCCC1CN(Cc2ccc(-c3ccco3)cc2)CCN1Cc1ccsc1 (configuration not stated)	–	–	–	76.1	–
CC(C)(C)n1nnnc1C(c1ccc(C(F)(F)F)cc1)N(Cc1ccc(F)cc1)Cc1ccco1 (configuration not stated)	–	–	–	77.1	–
SMILES	RAM network inh	ABCG2 inh	WT yeast gro inh	L major viab	ABCB1 inh
O=C(Cn1nnc(-c2ccccc2F)n1)NCc1ccco1	–	–	–	–	–
CC1CCCCC1NC(=O)/C(C#N)=C/c1ccccc1F (configuration not stated)	–	–	72.6	100.2	–
C#CCOC(=O)C[N+](C)(C)CC#Cc1ccccc1	–	–	–	–	–
COC(=O)C1=C(O)CSC1=Nc1ccc(C)cc1	–	–	–	57.6	–
CN1CCN(S(=O)(=O)c2ccc(NC(=O)c3csc4ccccc34)cc2)CC1	–	–	–	56	–
Cc1ccc(C(=O)Nc2cccnc2N2CCN(C)CC2)cc1	–	–	–	–	–
CCOC(=O)/C(=N\Nc1cc(Cl)ccc1Cl)N1CCOCC1	–	–	–	–	–
O=C(Oc1cccc2ccccc12)c1ccco1	–	–	–	–	–
N#CC1=C(N)OC2=C(C(=O)CC(c3ccccc3)C2)C1c1cccnc1 (configuration not stated)	–	–	–	93	–
Cc1ccc(/C=N/Nc2nc3ccccc3[nH]2)s1	–	–	–	57	–
Brc1ccc(-c2nnc3sc(CNC4CCCC4)cn23)cc1	–	–	–	91	–
CCOc1ccc(CN(C)CCc2ccccn2)cc1	–	–	–	–	–
Cc1nc(N)sc1-c1csc(N(C)c2ccc(O)cc2)n1	–	–	–	–	–
CC(=O)c1ccc(N2CCN(C(=O)Nc3ccc(F)cc3)CC2)cc1	–	–	–	–	–
Cc1cccc(C)c1Nc1nnc(SC(C)C(=O)Nc2c(C)n(C)n(-c3ccccc3)c2=O)s1 (configuration not stated)	–	–	–	–	–
O=C(NCc1ccco1)C(c1ccco1)N(C(=O)Cn1nnc2ccccc21)c1ccc2c(c1)CCC2 (configuration not stated)	·	·	·	91.2	·
CC(=O)Nc1ccc(S(=O)(=O)N2CCSC2c2ccccc2)cc1 (configuration not stated)	–	–	–	–	–
CCc1cccc(CC)c1NC(=S)NCc1ccc2c(c1)OCO2	–	–	–	60	–
COc1ccc(CN2C3CCCC2CC(NC(=O)Nc2ccccc2C)C3)cc1 (configuration not stated)	–	–	–	85.0	–
CCOc1ccc(NS(=O)(=O)c2ccc(NS(=O)(=O)c3ccc(SC)cc3)cc2)cc1	8.9	–	–	–	–
Nc1nc(SCC(=O)Nc2cc(C(F)(F)F)ccc2N2CCOCC2)n[nH]1	–	–	–	–	–
COc1ccc(NCC(=O)Nc2ccc(C#N)cc2)cc1Cl	–	–	–	–	–
COc1ccc(NC(=O)NCCN2CCN(c3cccc(Cl)c3)CC2)cc1	–	–	–	85	–
O=C1C(c2c(O)[nH]c3ccccc23)=Nc2ccccc21	·	–	–	·	·
COc1cccc(NC(=O)c2cccc(C)c2[N+](=O)[O-])c1	–	–	–	–	–
SMILES	RAM network inh	ABCG2 inh	WT yeast gro inh	L major viab	ABCB1 inh
Cc1ccc(C)c(S(=O)(=O)NCCCN2CCOCC2)c1	–	–	–	–	–
Cc1cc(Cl)ccc1OCCCC(=O)N/N=C/c1cccc([N+](=O)[O-])c1	–	–	–	–	–
COc1ccc(OC)c(-n2c(SCC(N)=O)nnc2-c2c[nH]c3ccccc23)c1	–	–	–	–	–
COc1cccc(OCCNC(=O)c2cc([N+](=O)[O-])cc([N+](=O)[O-])c2)c1	–	–	–	83	–
CN1/C(=C\C(=O)COC(=O)Cn2nnc(-c3ccccc3)n2)C(C)(C)c2ccccc21	–	–	–	90	–
CNCCCCOc1ccc(C(C)(C)C)cc1Cl	–	–	–	97.9	–
C/C(=N\O)c1ccc2c3ccccc3n(C)c2c1	–	–	–	–	–
Cc1ccc(Nc2ncc(C(=O)NCCCN3CCN(C)CC3)c3ccccc23)cc1Cl	–	–	–	84	–
COc1ccc2c(Cl)c(C(=O)N/N=C/c3c(C)[nH]c4ccccc34)sc2c1	–	–	–	100	–
Fc1cccc(-c2cc3nc4c(c(N5CCOCC5)n3n2)CCCC4)c1	–	–	–	–	–
